These results are taken from ChEMBL document CHEMBL2424580, “Radiosynthesis of N-(4-chloro-3-[(11)C]methoxyphenyl)-2-picolinamide ([(11)C]ML128) as a PET radiotracer for metabotropic glutamate receptor subtype 4 (mGlu4)” (Bioorg Med Chem, 2013).

Data set [1] deals with Cerebellum. In words: Drug uptake in Sprague-Dawley rat cerebellum at 24.1 MBq, iv measured within 20 mins by PET analysis. In kind it is ADME, organism-based. The conditions noted are these: in vivo. The method in brief: (§1)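 Male Sprague Dawley rats (300–500 g) under isoflurane/nitrous oxide anesthesia, with radioligand given via tail-vein catheter in 10% ethanol/saline. Dynamic small-animal PET ran for 60 min from injection (frames 18×10″, 14×30″, 20×60″, 10×180″), followed by CT for anatomy and attenuation. Data were corrected for uniformity, scatter and attenuation and reconstructed by MLEM (30 iterations) to give regional time-activity curves.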

Data set [2] in a line: Drug uptake in Sprague-Dawley rat olfactory bulb at 24.1 MBq, iv measured within 20 mins by PET analysis. In kind it is ADME, organism-based. The following applies: in vivo. An outline of the steps: as §1
The subject of data set [3] is Thalamus. In words: Drug uptake in Sprague-Dawley rat thalamus at 24.1 MBq, iv measured within 20 mins by PET analysis. In kind it is ADME, organism-based. The following applies: in vivo. The method in brief:
as §1

Data set [4] concerns Hippocampus. The data set is described as follows: Drug uptake in Sprague-Dawley rat hippocampus at 24.1 MBq, iv measured for 1 to 3 mins by PET analysis. In kind it is ADME, organism-based. The following applies: in vivo. The method in brief: as §1
The subject of data set [5] is Striatum. The data set is described as follows: Drug uptake in Sprague-Dawley rat striatum at 24.1 MBq, iv measured within 20 mins by PET analysis. In kind it is ADME, organism-based. The following applies: in vivo. An outline of the steps: as §1
Data set [6] relates to Striatum. The data set is described as follows: Drug uptake in Sprague-Dawley rat striatum at 24.1 MBq, iv measured for 1 to 3 mins by PET analysis. In kind it is ADME, organism-based. The following applies: in vivo. An outline of the steps: as §1
Data set [7] relates to Thalamus. The data set is described as follows: Drug uptake in Sprague-Dawley rat thalamus at 24.1 MBq, iv measured for 1 to 3 mins by PET analysis. In kind it is ADME, organism-based. The following applies: in vivo. The method in brief: as §1
Data set [8] is described as follows: Drug uptake in Sprague-Dawley rat olfactory bulb at 24.1 MBq, iv measured for 1 to 3 mins by PET analysis. In kind it is ADME, organism-based. The following applies: in vivo. The method in brief:
as §1

Data set [9] concerns Cerebellum. The data set is described as follows: Drug uptake in Sprague-Dawley rat cerebellum at 24.1 MBq, iv measured for 1 to 3 mins by PET analysis. The following applies: in vivo. In kind it is ADME, organism-based. The method in brief:
as §1

The test system of data set [10] is Hippocampus. In words: Drug uptake in Sprague-Dawley rat hippocampus at 24.1 MBq, iv measured within 20 mins by PET analysis. In kind it is ADME, organism-based. The following applies: in vivo. An outline of the steps:
as §1

Data set [11] in a line: Octanol-PBS buffer partition coefficient, log D of the compound at pH 7.4 by gamma counting analysis. In kind it is physicochemical. An outline of the steps:
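Radiotracer was partitioned between PBS and octanol by vortexing 2 min, then centrifuging at >8000 rpm for 2 min. Octanol was serially re-extracted into fresh PBS across six tube sets. Phases were gamma-counted with decay correction. logD = log(octanol activity × 10 / PBS activity).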

A further data set concerns Muscle tissue. The data set is described as follows: Biodistribution in Sprague-Dawley rat muscle at 27.4 to 48.1 MBq after 1 to 40 mins by gamma counting analysis. In kind it is ADME, organism-based. The following applies: in vivo. An outline of the steps: (§2)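 Male Sprague Dawley rats (300–500 g) given the radioligand i.v. (27.4–48.1 MBq/animal) in 10% ethanol/saline. Three rats were sacrificed at each of 1, 5, 10, 20 and 40 min. Harvested tissues were weighed and gamma-counted. Counts were corrected for decay and injected activity and expressed as %ID/g tissue.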

For the next data set, the system named is Kidney. In words: Biodistribution in Sprague-Dawley rat kidney at 27.4 to 48.1 MBq after 1 to 40 mins by gamma counting analysis. The conditions noted are these: in vivo. In kind it is ADME, organism-based. The method in brief:
as §2

In the next data set the test system is Liver. The data set is described as follows: Biodistribution in Sprague-Dawley rat liver at 27.4 to 48.1 MBq after 1 to 40 mins by gamma counting analysis. In kind it is ADME, organism-based. The following applies: in vivo. The method in brief:
as §2

The subject of the next data set is Lung. The data set is described as follows: Biodistribution in Sprague-Dawley rat lung at 27.4 to 48.1 MBq after 1 to 40 mins by gamma counting analysis. In kind it is ADME, organism-based. The conditions noted are these: in vivo. The method in brief: as §2
In another data set the test system is Heart. In words: Biodistribution in Sprague-Dawley rat heart at 27.4 to 48.1 MBq after 1 to 40 mins by gamma counting analysis. In kind it is ADME, organism-based. The following applies: in vivo. An outline of the steps:
as §2

Another data set relates to Blood. In words: Biodistribution in Sprague-Dawley rat blood at 27.4 to 48.1 MBq after 1 to 40 mins by gamma counting analysis. In kind it is ADME, organism-based. The following applies: in vivo. The method in brief:
as §2

Another data set has as its system Brain. The data set is described as follows: Biodistribution in Sprague-Dawley rat brain at 27.4 to 48.1 MBq after 1 to 40 mins by gamma counting analysis. The conditions noted are these: in vivo. In kind it is ADME, organism-based. An outline of the steps: as §2
Data set [12] can be described thus: Metabolic stability in Sprague-Dawley rat plasma assessed as intact compound level at 24.1 MBq, iv after 50 mins by gamma counting analysis. The conditions noted are these: read-out: Stability. In kind it is ADME, organism-based.
Data set [13] is described as follows: Metabolic stability in Sprague-Dawley rat plasma assessed as intact compound level at 24.1 MBq, iv after 5 mins by gamma counting analysis. In kind it is ADME, organism-based. The conditions noted are these: read-out: Stability. The method in brief:
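Femoral arterial blood was drawn from three rats at 5, 25 and 55 min after i.v. radioligand and centrifuged. Plasma was mixed 1:1 with acetonitrile and centrifuged to remove protein. The supernatant was loaded on a phenyl SPE cartridge and eluted with an acetonitrile–0.1% TFA/water gradient (0–100% acetonitrile) to separate intact tracer.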

Data set [14] is described as follows: Reduction in drug uptake in Sprague-Dawley rat whole brain at 24.1 MBq, iv after 2 to 15 mins by PET analysis in presence of mGlu5 blocker MTEP hydrochloride. The following applies: in vivo. In kind it is ADME, organism-based. The method in brief:
(§3)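 MTEP·HCl (5 mg/kg, in sterile water) was injected into the tail vein 2 min before i.v. radioligand. Anesthetized rats were imaged by 60-min dynamic PET with CT attenuation correction and MLEM reconstruction. Uptake at 2–15 min was compared with control scans, and percent change was calculated per brain region.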

Data set [15] deals with Hippocampus. The data set is described as follows: Reduction in drug uptake in Sprague-Dawley rat hippocampus at 24.1 MBq, iv after 2 to 15 mins by PET analysis in presence of mGlu5 blocker MTEP hydrochloride. In kind it is ADME, organism-based. The conditions noted are these: in vivo. The method in brief:
as §3

Data set [16] has as its system Striatum. The data set is described as follows: Reduction in drug uptake in Sprague-Dawley rat striatum at 24.1 MBq, iv after 2 to 15 mins by PET analysis in presence of mGlu5 blocker MTEP hydrochloride. In kind it is ADME, organism-based. The conditions noted are these: in vivo. The method in brief: as §3
Data set [17] in a line: Reduction in drug uptake in Sprague-Dawley rat whole brain at 24.1 MBq, iv after 2 to 15 mins by PET analysis in presence of mGlu4 blocker N-(3-(Difluoromethoxy)phenyl)-2-picolinamide hydrochloride salt. In kind it is ADME, organism-based. The conditions noted are these: in vivo. An outline of the steps: (§4)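 Rats were pretreated with the mGlu4 blocker (10 mg/kg i.p., in 10% ethanol/10% Tween-20 in water) 30 min before i.v. radioligand. Anesthetized rats were imaged by 60-min dynamic PET with CT attenuation correction and MLEM reconstruction. Uptake at 2–15 min was compared with control scans, and percent change was calculated per brain region.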

For data set [18], the system named is Cerebellum. In words: Reduction in drug uptake in Sprague-Dawley rat cerebellum at 24.1 MBq, iv after 2 to 15 mins by PET analysis in presence of mGlu4 blocker N-(3-(Difluoromethoxy)phenyl)-2-picolinamide hydrochloride salt. The conditions noted are these: in vivo. In kind it is ADME, organism-based. The method in brief: as §4
Data set [19] relates to Hippocampus. In words: Reduction in drug uptake in Sprague-Dawley rat hippocampus at 24.1 MBq, iv after 2 to 15 mins by PET analysis in presence of mGlu4 blocker N-(3-(Difluoromethoxy)phenyl)-2-picolinamide hydrochloride salt. In kind it is ADME, organism-based. The conditions noted are these: in vivo. The method in brief:
as §4

For data set [20], the system named is Striatum. In words: Reduction in drug uptake in Sprague-Dawley rat striatum at 24.1 MBq, iv after 2 to 15 mins by PET analysis in presence of mGlu4 blocker N-(3-(Difluoromethoxy)phenyl)-2-picolinamide hydrochloride salt. In kind it is ADME, organism-based. The following applies: in vivo. The method in brief: as §4
The target in data set [21] is Metabotropic glutamate receptor 8 (Homo sapiens) (UniProt O00222). In words: Antagonist activity at mGlu8 receptor (unknown origin) expressed in CHO cells assessed as inhibition of glutamate-induced inositol phosphate accumulation at 10 uM after 45 mins by liquid scintillation counting analysis relative to control. In kind it is functional, cell-based.
Sequence of Metabotropic glutamate receptor 8 (Homo sapiens) (O00222 whole entry): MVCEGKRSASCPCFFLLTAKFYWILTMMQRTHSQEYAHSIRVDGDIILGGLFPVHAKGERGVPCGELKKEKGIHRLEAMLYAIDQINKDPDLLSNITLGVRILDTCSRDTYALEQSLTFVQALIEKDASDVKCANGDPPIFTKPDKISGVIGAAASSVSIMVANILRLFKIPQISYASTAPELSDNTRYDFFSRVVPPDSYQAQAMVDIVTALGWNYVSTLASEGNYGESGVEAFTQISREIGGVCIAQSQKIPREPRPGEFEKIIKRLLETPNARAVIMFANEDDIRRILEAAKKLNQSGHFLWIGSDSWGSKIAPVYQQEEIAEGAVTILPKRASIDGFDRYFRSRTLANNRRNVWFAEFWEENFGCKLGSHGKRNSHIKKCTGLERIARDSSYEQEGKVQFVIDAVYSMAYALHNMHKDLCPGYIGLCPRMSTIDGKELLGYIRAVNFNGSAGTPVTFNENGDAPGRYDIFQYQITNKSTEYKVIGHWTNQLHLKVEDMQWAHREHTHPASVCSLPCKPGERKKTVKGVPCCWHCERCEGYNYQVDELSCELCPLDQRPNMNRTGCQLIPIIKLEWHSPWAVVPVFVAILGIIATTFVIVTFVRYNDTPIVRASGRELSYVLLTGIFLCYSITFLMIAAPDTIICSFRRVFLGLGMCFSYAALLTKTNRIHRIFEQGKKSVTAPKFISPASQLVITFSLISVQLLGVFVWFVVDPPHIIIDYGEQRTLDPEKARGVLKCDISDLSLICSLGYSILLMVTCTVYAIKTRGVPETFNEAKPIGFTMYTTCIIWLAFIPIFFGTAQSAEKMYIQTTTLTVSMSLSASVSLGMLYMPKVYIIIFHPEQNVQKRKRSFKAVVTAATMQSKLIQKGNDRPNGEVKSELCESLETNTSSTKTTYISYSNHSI
Data set [22] deals with Metabotropic glutamate receptor 5 (Homo sapiens) (UniProt P41594). In words: Antagonist activity at mGlu5a receptor (unknown origin) expressed in CHO cells assessed as inhibition of glutamate-induced inositol phosphate accumulation at 10 uM after 45 mins by liquid scintillation counting analysis relative to control. In kind it is functional, cell-based.
Sequence of Metabotropic glutamate receptor 5 (Homo sapiens) (P41594 21-1212 limits assumed): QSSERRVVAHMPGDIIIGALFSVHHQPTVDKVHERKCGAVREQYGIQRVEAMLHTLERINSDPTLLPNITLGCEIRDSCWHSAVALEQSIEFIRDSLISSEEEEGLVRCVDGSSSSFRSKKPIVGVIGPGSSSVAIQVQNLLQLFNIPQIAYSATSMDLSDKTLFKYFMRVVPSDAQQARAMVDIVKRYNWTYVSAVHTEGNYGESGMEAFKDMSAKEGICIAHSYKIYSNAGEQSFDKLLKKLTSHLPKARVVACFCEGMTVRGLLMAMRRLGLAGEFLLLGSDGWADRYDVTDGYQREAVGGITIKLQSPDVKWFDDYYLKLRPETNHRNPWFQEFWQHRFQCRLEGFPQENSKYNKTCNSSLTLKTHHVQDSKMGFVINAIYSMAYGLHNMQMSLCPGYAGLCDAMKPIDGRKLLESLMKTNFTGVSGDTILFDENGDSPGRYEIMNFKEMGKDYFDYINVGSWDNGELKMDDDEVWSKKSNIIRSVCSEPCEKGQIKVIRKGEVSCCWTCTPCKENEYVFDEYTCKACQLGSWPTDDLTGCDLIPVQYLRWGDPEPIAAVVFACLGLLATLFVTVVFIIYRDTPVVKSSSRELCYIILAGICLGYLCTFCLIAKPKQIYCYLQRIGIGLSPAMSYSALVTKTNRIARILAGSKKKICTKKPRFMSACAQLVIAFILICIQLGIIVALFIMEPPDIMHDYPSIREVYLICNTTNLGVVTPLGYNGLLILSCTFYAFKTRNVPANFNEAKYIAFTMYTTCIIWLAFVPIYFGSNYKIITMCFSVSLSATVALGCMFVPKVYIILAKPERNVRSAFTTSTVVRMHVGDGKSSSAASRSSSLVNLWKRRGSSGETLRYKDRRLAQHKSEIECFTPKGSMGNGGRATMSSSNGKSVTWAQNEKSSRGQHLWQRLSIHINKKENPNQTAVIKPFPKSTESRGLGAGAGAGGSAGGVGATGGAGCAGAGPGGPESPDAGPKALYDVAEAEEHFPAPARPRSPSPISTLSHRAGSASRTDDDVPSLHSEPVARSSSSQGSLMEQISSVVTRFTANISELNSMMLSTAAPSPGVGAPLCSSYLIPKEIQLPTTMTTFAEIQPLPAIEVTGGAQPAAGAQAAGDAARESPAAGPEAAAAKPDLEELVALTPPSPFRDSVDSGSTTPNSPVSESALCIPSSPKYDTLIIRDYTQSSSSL
The target of data set [23] is Metabotropic glutamate receptor 8 (Homo sapiens) (UniProt O00222). In words: Agonist activity at mGlu8 receptor (unknown origin) expressed in CHO cells assessed as induction of inositol phosphate accumulation at 10 uM after 45 mins by liquid scintillation counting analysis relative to control. In kind it is functional, cell-based. An outline of the steps: (§5)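 Stably transfected CHO cells grown to confluency (3–4 days), then labelled overnight with myo-[3H]inositol in glutamine-free medium. Compound at 10 μM, 45 min at 37°C, in Locke's buffer pH 7.4 with 20 mM LiCl. IPs extracted with 0.1 M HCl, separated by anion exchange, counted by liquid scintillation. Result given as % of maximal agonist activity. Duplicates in two experiments on different passages.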

The target of data set [24] is Metabotropic glutamate receptor 5 (Homo sapiens) (UniProt P41594). In words: Agonist activity at mGlu5a receptor (unknown origin) expressed in CHO cells assessed as induction of inositol phosphate accumulation at 10 uM after 45 mins by liquid scintillation counting analysis relative to control. In kind it is functional, cell-based. An outline of the steps:
as §5

Broadly, the logD is the decadic logarithm of the distribution of all forms, ionised or not, between an organic phase and buffer at a given pH. Regarding `[11CH3]Oc1cc(NC(=O)c2ccccn2)ccc1Cl`, the Drug uptake result is on record as “Not Active” with Cerebellum [1]; “Not Active” in data set [2]; “Not Active” in the data set on Thalamus [3]; “Active” in the data set on Hippocampus [4]; “Not Active” in the data set with Striatum [5]; “Active” in the data set on Striatum [6]. Besides, the Drug uptake result in the data set with Thalamus [7] is “Active”; in data set [8] it was “Active”; in the data set on Cerebellum [9] it was “Active”; in the data set on Hippocampus [10], “Not Active”; in the data set on Muscle tissue, below 1 % ID/g; in the data set with Kidney, above 1 % ID/g. In addition, the Drug uptake with Liver is above 1 % ID/g; with Lung, below 1 % ID/g; in the data set on Heart it was below 1 % ID/g; with Blood, below 1 % ID/g; in the data set with Brain it was below 1 % ID/g; in data set [14] it was “Active”. For the same compound, the Drug uptake entry (with Hippocampus [15]; with Striatum [16]; in data set [17]; in the data set on Cerebellum [18]; in the data set on Hippocampus [19]; in the data set on Striatum [20]) was “Active” throughout. The compound also had a logD in data set [11] of 3.09. The remaining at 50 min in [12] came to 10%. Further, the remaining at 5 min in [13] worked out at 30%.
The term inhibition denotes the drop in the measured response relative to a control, in per cent. In the case of `COc1cc(NC(=O)c2ccccn2)ccc1Cl`, the values for the inhibition in [21] and in [22] were -5% and 51%, respectively. Further, the values for the Activity in data set [23] and in [24] were 13% and -15%, respectively.
